Measured values from ChEMBL document CHEMBL4190362, “Synthesis, biological evaluation and quantitative structure-active relationships of 1,3-thiazolidin-4-one derivatives. A promising chemical scaffold endowed with high antifungal potency and low cytotoxicity” (Eur J Med Chem, 2017).

Assays:
Assay type in all cases: functional
Candida tropicalis = assay: Antifungal activity against Candida tropicalis clinical isolates assessed as inhibition of microbial growth incubated for 24 hrs by broth microdilution method
Method in brief: (§1)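 Twenty-two clinical Candida isolates (8 C. albicans, 4 C. glabrata, 3 C. tropicalis, 3 C. krusei, 2 C. parapsilosis, 2 C. sake) were identified by colony morphology and biochemistry and subcultured at 35 °C for purity. Compounds were dissolved in DMSO and tested by broth microdilution in Sabouraud dextrose broth per NCCLS/CLSI/EUCAST guidance. Values are geometric mean MIC per species (µg/mL).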

Klebsiella oxytoca = assay: Antibacterial activity against Klebsiella oxytoca assessed as inhibition of microbial growth incubated for 18 to 22 hrs by broth microdilution method
Method in brief: (§2)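 Broth microdilution in Mueller-Hinton II broth following NCCLS recommendations; compounds dissolved in DMSO.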

Escherichia coli = assay: Antibacterial activity against Escherichia coli assessed as inhibition of microbial growth incubated for 18 to 22 hrs by broth microdilution method; method in brief: as §2
Nakaseomyces glabratus = assay: Antifungal activity against Candida glabrata clinical isolates assessed as inhibition of microbial growth incubated for 24 hrs by broth microdilution method; method in brief: as §1
Proteus mirabilis = assay: Antibacterial activity against Proteus mirabilis assessed as inhibition of microbial growth incubated for 18 to 22 hrs by broth microdilution method; method in brief: as §2
Pichia kudriavzevii = assay: Antifungal activity against Candida krusei clinical isolates assessed as inhibition of microbial growth incubated for 24 hrs by broth microdilution method; method in brief: as §1
[Candida] sake = Antifungal activity against Candida sake clinical isolates assessed as inhibition of microbial growth incubated for 24 hrs by broth microdilution method; conditions: Fermentozyma sake; method in brief: as §1
Staphylococcus warneri = assay: Antibacterial activity against Staphylococcus warneri assessed as inhibition of microbial growth incubated for 18 to 22 hrs by broth microdilution method; method in brief: as §2
Enterobacter = assay: Antibacterial activity against Enterobacter spp. assessed as inhibition of microbial growth incubated for 18 to 22 hrs by broth microdilution method; method in brief: as §2
Staphylococcus aureus = assay: Antibacterial activity against Staphylococcus aureus assessed as inhibition of microbial growth incubated for 18 to 22 hrs by broth microdilution method; method in brief: as §2
Candida albicans = assay: Antifungal activity against Candida albicans clinical isolates assessed as inhibition of microbial growth incubated for 24 hrs by broth microdilution method; method in brief: as §1
Candida parapsilosis = assay: Antifungal activity against Candida parapsilosis clinical isolates assessed as inhibition of microbial growth incubated for 24 hrs by broth microdilution method; conditions: Lodderomyces parapsilosis; method in brief: as §1
Enterococcus faecalis = assay: Antibacterial activity against Streptococcus faecalis assessed as inhibition of microbial growth incubated for 18 to 22 hrs by broth microdilution method; method in brief: as §2

SMILES	MIC (Candida tropicalis)	MIC (Klebsiella oxytoca)	MIC (Escherichia coli)	MIC (Nakaseomyces glabratus)	MIC (Proteus mirabilis)	MIC (Pichia kudriavzevii)	MIC ([Candida] sake)	MIC (Staphylococcus warneri)	MIC (Enterobacter)	MIC (Staphylococcus aureus)	MIC (Candida albicans)	MIC (Candida parapsilosis)	MIC (Enterococcus faecalis)
C/C(=N/N=C1/SCC(=O)N1Cc1ccccc1)c1ccsc1	128 µg/mL	≥ 256 µg/mL	≥ 256 µg/mL	4 µg/mL	≥ 256 µg/mL	128 µg/mL	128 µg/mL	≥ 256 µg/mL	≥ 256 µg/mL	≥ 256 µg/mL	256 µg/mL	128 µg/mL	≥ 256 µg/mL
C/C(=N/N=C1/SCC(=O)N1Cc1ccccc1)c1ccco1	256 µg/mL	≥ 256 µg/mL	≥ 256 µg/mL	256 µg/mL	≥ 256 µg/mL	256 µg/mL	256 µg/mL	≥ 256 µg/mL	≥ 256 µg/mL	≥ 256 µg/mL	256 µg/mL	256 µg/mL	≥ 256 µg/mL
C/C(=N/N=C1/SCC(=O)N1Cc1ccccc1)c1ccccc1[N+](=O)[O-]	2 µg/mL	≥ 256 µg/mL	≥ 256 µg/mL	2 µg/mL	≥ 256 µg/mL	8 µg/mL	4 µg/mL	≥ 256 µg/mL	≥ 256 µg/mL	≥ 256 µg/mL	2 µg/mL	2 µg/mL	≥ 256 µg/mL
C/C(=N/N=C1/SCC(=O)N1Cc1ccccc1)C1CCCCC1	8 µg/mL	≥ 256 µg/mL	≥ 256 µg/mL	8 µg/mL	≥ 256 µg/mL	8 µg/mL	8 µg/mL	≥ 256 µg/mL	≥ 256 µg/mL	≥ 256 µg/mL	8 µg/mL	8 µg/mL	≥ 256 µg/mL
O=C1CS/C(=N/N=C2CCCCCCC2)N1Cc1ccccc1	8 µg/mL	≥ 256 µg/mL	≥ 256 µg/mL	8 µg/mL	≥ 256 µg/mL	8 µg/mL	8 µg/mL	≥ 256 µg/mL	≥ 256 µg/mL	≥ 256 µg/mL	8 µg/mL	8 µg/mL	≥ 256 µg/mL
C/C(=N/N=C1/SCC(=O)N1Cc1ccccc1)c1ccc(Cl)s1	256 µg/mL	≥ 256 µg/mL	≥ 256 µg/mL	8 µg/mL	≥ 256 µg/mL	128 µg/mL	128 µg/mL	≥ 256 µg/mL	≥ 256 µg/mL	≥ 256 µg/mL	256 µg/mL	128 µg/mL	≥ 256 µg/mL
O=C1CS/C(=N/N=C\c2ccco2)N1Cc1ccccc1	8 µg/mL	≥ 256 µg/mL	≥ 256 µg/mL	4 µg/mL	≥ 256 µg/mL	4 µg/mL	4 µg/mL	≥ 256 µg/mL	≥ 256 µg/mL	≥ 256 µg/mL	8 µg/mL	4 µg/mL	≥ 256 µg/mL
C/C(=N/N=C1/SCC(=O)N1Cc1ccccc1)c1ccccc1	128 µg/mL	≥ 256 µg/mL	≥ 256 µg/mL	4 µg/mL	≥ 256 µg/mL	4 µg/mL	4 µg/mL	≥ 256 µg/mL	≥ 256 µg/mL	≥ 256 µg/mL	8 µg/mL	4 µg/mL	≥ 256 µg/mL
C/C(=N/N=C1/SCC(=O)N1Cc1ccccc1)c1cccs1	16 µg/mL	≥ 256 µg/mL	≥ 256 µg/mL	4 µg/mL	≥ 256 µg/mL	4 µg/mL	8 µg/mL	≥ 256 µg/mL	≥ 256 µg/mL	≥ 256 µg/mL	2 µg/mL	8 µg/mL	≥ 256 µg/mL
CC1=C(/C=N\N=C2\SCC(=O)N2Cc2ccccc2)C(C)(C)CC=C1	2 µg/mL	≥ 256 µg/mL	≥ 256 µg/mL	4 µg/mL	≥ 256 µg/mL	4 µg/mL	2 µg/mL	≥ 256 µg/mL	≥ 256 µg/mL	≥ 256 µg/mL	4 µg/mL	4 µg/mL	≥ 256 µg/mL
O=C1CS/C(=N/N=C\c2cccs2)N1Cc1ccccc1	8 µg/mL	≥ 256 µg/mL	≥ 256 µg/mL	8 µg/mL	≥ 256 µg/mL	32 µg/mL	32 µg/mL	≥ 256 µg/mL	≥ 256 µg/mL	≥ 256 µg/mL	8 µg/mL	32 µg/mL	≥ 256 µg/mL
C/C(=N/N=C1\NC(=O)CS1)c1ccc(/C(C)=N\N=C2/NC(=O)CS2)cc1	2 µg/mL	≥ 256 µg/mL	≥ 256 µg/mL	2 µg/mL	≥ 256 µg/mL	2 µg/mL	2 µg/mL	≥ 256 µg/mL	≥ 256 µg/mL	≥ 256 µg/mL	2 µg/mL	2 µg/mL	≥ 256 µg/mL

The remaining lines, values ahead:

MIC (Candida tropicalis)	MIC (Klebsiella oxytoca)	MIC (Escherichia coli)	MIC (Nakaseomyces glabratus)	MIC (Proteus mirabilis)	MIC (Pichia kudriavzevii)	MIC ([Candida] sake)	MIC (Staphylococcus warneri)	MIC (Enterobacter)	MIC (Staphylococcus aureus)	MIC (Candida albicans)	MIC (Candida parapsilosis)	MIC (Enterococcus faecalis)	SMILES
2 µg/mL	≥ 256 µg/mL	≥ 256 µg/mL	2 µg/mL	≥ 256 µg/mL	2 µg/mL	8 µg/mL	≥ 256 µg/mL	≥ 256 µg/mL	≥ 256 µg/mL	2 µg/mL	2 µg/mL	≥ 256 µg/mL	O=C1CS/C(=N/N=C\c2cccc([N+](=O)[O-])c2)N1Cc1ccccc1
8 µg/mL	≥ 256 µg/mL	≥ 256 µg/mL	2 µg/mL	≥ 256 µg/mL	4 µg/mL	8 µg/mL	≥ 256 µg/mL	≥ 256 µg/mL	≥ 256 µg/mL	4 µg/mL	16 µg/mL	≥ 256 µg/mL	C/C(=N/N=C1/SCC(=O)N1Cc1ccccc1)c1cccc([N+](=O)[O-])c1
2 µg/mL	≥ 256 µg/mL	≥ 256 µg/mL	2 µg/mL	≥ 256 µg/mL	2 µg/mL	4 µg/mL	≥ 256 µg/mL	≥ 256 µg/mL	≥ 256 µg/mL	2 µg/mL	2 µg/mL	≥ 256 µg/mL	O=C1CS/C(=N/N=C\c2ccccc2[N+](=O)[O-])N1Cc1ccccc1
16 µg/mL	≥ 256 µg/mL	≥ 256 µg/mL	4 µg/mL	≥ 256 µg/mL	16 µg/mL	16 µg/mL	≥ 256 µg/mL	≥ 256 µg/mL	≥ 256 µg/mL	4 µg/mL	4 µg/mL	≥ 256 µg/mL	O=C1CS/C(=N/N=C\c2ccccc2)N1Cc1ccccc1
4 µg/mL	≥ 256 µg/mL	≥ 256 µg/mL	4 µg/mL	≥ 256 µg/mL	4 µg/mL	2 µg/mL	≥ 256 µg/mL	≥ 256 µg/mL	≥ 256 µg/mL	4 µg/mL	16 µg/mL	≥ 256 µg/mL	O=C1CS/C(=N/N=C\c2ccccn2)N1Cc1ccccc1
8 µg/mL	≥ 256 µg/mL	≥ 256 µg/mL	4 µg/mL	≥ 256 µg/mL	4 µg/mL	8 µg/mL	≥ 256 µg/mL	≥ 256 µg/mL	≥ 256 µg/mL	8 µg/mL	4 µg/mL	≥ 256 µg/mL	C/C(=N/N=C1/SCC(=O)N1Cc1ccccc1)c1ccc([N+](=O)[O-])cc1
8 µg/mL	≥ 256 µg/mL	≥ 256 µg/mL	2 µg/mL	≥ 256 µg/mL	16 µg/mL	4 µg/mL	≥ 256 µg/mL	≥ 256 µg/mL	≥ 256 µg/mL	4 µg/mL	2 µg/mL	≥ 256 µg/mL	O=C1CS/C(=N/N=C\c2ccc([N+](=O)[O-])cc2)N1Cc1ccccc1
